Test results published in ChEMBL document CHEMBL1152539, “Synthesis and evaluation of bioactive naphthoquinones from the Brazilian medicinal plant, Tabebuia avellanedae” (Bioorg Med Chem, 2009).
Values after ≈ are worked out from the molar mass of the structure shown.

How the values were obtained:
Salmonella enteritidis = test: Antimicrobial activity against Salmonella enteritidis OPS10 after 24 hrs by broth dilution method; assay type: functional, Salmonella enterica subsp. enterica serovar Enteritidis; settings: Salmonella enterica, OPS10, 24 h
Procedure, shortened: (§1)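 Modified NCCLS broth dilution. A 50 µL aliquot of bacterial cells (10⁶/mL in 0.85% NaCl) was added to 1 mL Mueller-Hinton broth containing compound over a 0.1–100 range.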

Raji [1] = test: Inhibition of 12-O-tetradecanoylphorbol-13-acetate-induced EBV-early antigen activation in human Raji cells assessed as EA induction at 1000 molar ratio after 48 hrs by immunofluorescence technique relative to 12-O-tetradecanoylphorbol-13-acetate; assay type: cell-based; settings: human gammaherpesvirus 4
Procedure, shortened: (§2)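 Raji cells were incubated for 48 h at 37 °C in medium with n-butyric acid (4 mM), TPA (32 pmol) and graded amounts of test compound. Smears were stained for EBV-EA by indirect immunofluorescence, and positive cells were counted among at least 500 cells. Assays were run in triplicate. Activity was expressed relative to the n-butyric acid plus TPA control, set as 100%.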

Raji [2] = test: Inhibition of 12-O-tetradecanoylphorbol-13-acetate-induced EBV-early antigen activation in human Raji cells assessed as EA induction at 10 molar ratio after 48 hrs by immunofluorescence technique relative to 12-O-tetradecanoylphorbol-13-acetate; assay type: cell-based; design: scale not given: the % may be the effect or the level left; settings: human gammaherpesvirus 4; procedure, shortened: as §2
Candida albicans = test: Antimicrobial activity against Candida albicans NBRC1060 after 24 hrs by broth dilution method; assay type: functional; settings: NBRC1060, 24 h
Raji [3] = test: Inhibition of 12-O-tetradecanoylphorbol-13-acetate-induced EBV-early antigen activation in human Raji cells assessed as EA induction at 500 molar ratio after 48 hrs by immunofluorescence technique relative to 12-O-tetradecanoylphorbol-13-acetate; assay type: cell-based; design: scale not given: the % may be the effect or the level left; settings: human gammaherpesvirus 4; procedure, shortened: as §2
[4] = Inhibition of 12-O-tetradecanoylphorbol-13-acetate-induced EBV-early antigen activation in human Raji cells after 48 hrs by immunofluorescence technique; assay type: cell-based, human gammaherpesvirus 4; procedure, shortened: as §2
Raji [5] = test: Inhibition of 12-O-tetradecanoylphorbol-13-acetate-induced EBV-early antigen activation in human Raji cells assessed as EA induction at 100 molar ratio after 48 hrs by immunofluorescence technique relative to 12-O-tetradecanoylphorbol-13-acetate; assay type: cell-based; design: scale not given: the % may be the effect or the level left; settings: human gammaherpesvirus 4; procedure, shortened: as §2
Penicillium expansum = test: Antimicrobial activity against Penicillium expansum NBRC8800 after 24 hrs by broth dilution method; assay type: functional; settings: NBRC8800, 24 h
Pseudomonas aeruginosa = test: Antimicrobial activity against Pseudomonas aeruginosa NBRC13275 after 24 hrs by broth dilution method; assay type: functional; settings: NBRC13275, 24 h; procedure, shortened: as §1
Naganishia albida = test: Antimicrobial activity against Cryptococcus albidus NBRC0378 after 3-5 days by broth dilution method; settings: NBRC0378, 3-5 days
Escherichia coli = test: Antimicrobial activity against Escherichia coli ATCC 11775 after 24 hrs by broth dilution method; assay type: functional; settings: ATCC 11775, 24 h; procedure, shortened: as §1
Bacillus mycoides = test: Antimicrobial activity against Bacillus mycoides ATCC 11778 after 24 hrs by broth dilution method; assay type: functional; settings: ATCC 11778, 24 h; procedure, shortened: as §1
Bacillus subtilis = test: Antimicrobial activity against Bacillus subtilis NBRC3134 after 24 hrs by broth dilution method; assay type: functional; settings: NBRC3134, 24 h; procedure, shortened: as §1
[6] = Cytotoxicity against human Raji cells assessed as cell viability at 1000 molar ratio after 48 hrs by trypan blue staining; assay type: cell-based; settings: read-out: Activity
Procedure, shortened: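 Raji cells were exposed for 48 h at 37 °C to n-butyric acid (4 mM), TPA (32 pmol) and test compound, as in the EBV-EA induction setup. Viability of the treated cells was then measured by trypan blue staining.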

Saccharomyces cerevisiae [7] = test: Antimicrobial activity against Saccharomyces cerevisiae NBRC10114 after 24 hrs by broth dilution method; assay type: functional; settings: NBRC10114, 24 h
Staphylococcus aureus = test: Antimicrobial activity against Staphylococcus aureus NBRC13276 after 24 hrs by broth dilution method; assay type: functional; settings: NBRC13276, 24 h; procedure, shortened: as §1
Paecilomyces variotii = test: Antimicrobial activity against Paecilomyces variotii NBRC4855 after 3-5 days by broth dilution method; settings: NBRC4855, 3-5 days
Aspergillus fumigatus = test: Antimicrobial activity against Aspergillus fumigatus NBRC4400 after 3-5 days by broth dilution method; settings: NBRC4400, 3-5 days
[8] = Anticancer activity against DMBA/TPA-induced skin cancer in mouse assessed as incidence of papilloma at 85 nmol administered before TPA challenge measured after 10 weeks; assay type: functional
Procedure, shortened: (§3)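 Mouse two-stage skin model: DMBA 390 nmol in 0.1 mL acetone applied topically by pipet. One week later, the same skin site was painted with test compound (85 nmol in acetone) or acetone alone, 60 min before TPA (1.7 nmol). Tumor response was scored as the average number of papillomas per mouse and the percentage of mice bearing papillomas.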

Hepatocyte = test: Antiproliferative activity against human hepatocytes after 72 hrs by trypan blue exclusion assay; assay type: cell-based
Procedure, shortened: (§4)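 Cells were kept in DMEM with 10% fetal serum and exposed to four concentrations of compound for 72 h at 37 °C in humidified 5% CO₂. They were then stained with 0.25% trypan blue for 20 min, and viable cells were counted by light microscopy. IC₅₀ was derived from separate experiments run in triplicate.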

[9] = Anticancer activity against DMBA/TPA-induced skin cancer in mouse assessed as incidence of papilloma at 85 nmol administered before TPA challenge measured after 15 weeks; assay type: functional; procedure, shortened: as §3
[10] = Anticancer activity against DMBA/TPA-induced skin cancer in mouse assessed as incidence of papilloma at 85 nmol administered before TPA challenge measured after 20 weeks; assay type: functional; procedure, shortened: as §3
[11] = Anticancer activity against DMBA/TPA-induced skin cancer in mouse assessed as number of papillomas per mouse at 85 nmol administered before TPA challenge measured after 20 weeks; assay type: functional; procedure, shortened: as §3
[12] = Antiproliferative activity against human skin fibroblast after 72 hrs by trypan blue exclusion assay; assay type: cell-based; procedure, shortened: as §4
[13] = Cytotoxicity against human Raji cells assessed as cell viability at 500 molar ratio after 48 hrs by trypan blue staining; assay type: cell-based; settings: read-out: Activity
Procedure, shortened: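 Raji cells incubated 48 h at 37 °C in medium containing n-butyric acid (4 mM), TPA (32 pmol) and various amounts of test compound, as part of the EBV-EA activation inhibition assay. Viability of the treated cells was then assayed by trypan blue staining.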

PC-3 = test: Antiproliferative activity against human PC3 cells after 72 hrs by trypan blue exclusion assay; assay type: functional, cell-based; settings: PC-3, 72 h; procedure, shortened: as §4
A549 = test: Antiproliferative activity against human A549 cells after 72 hrs by trypan blue exclusion assay; assay type: functional, cell-based; settings: A549, 72 h; procedure, shortened: as §4
MCF7 = test: Antiproliferative activity against human MCF7 cells after 72 hrs by trypan blue exclusion assay; assay type: functional, cell-based; settings: MCF7, 72 h; procedure, shortened: as §4
Saccharomyces cerevisiae [14] = test: Antimicrobial activity against Saccharomyces cerevisiae NBRC10114 after 3-5 days by broth dilution method; settings: NBRC10114, 3-5 days
[15] = Antiproliferative activity against human SVCT-M12 cells after 72 hrs by trypan blue exclusion assay; assay type: cell-based; settings: SVCT-M12, 72 h; procedure, shortened: as §4
[16] = Antiproliferative activity against human Hs888Lu cells after 72 hrs by trypan blue exclusion assay; assay type: cell-based; procedure, shortened: as §4
[17] = Antiproliferative activity against human MPC5 cells after 72 hrs by trypan blue exclusion assay; assay type: cell-based; settings: MPC-5, 72 h; procedure, shortened: as §4

Row | SMILES | MIC (Salmonella enteritidis) | MIC (Candida albicans) | IC50 [4] | MIC (Penicillium expansum) | MIC (Pseudomonas aeruginosa) | MIC (Naganishia albida) | MIC (Escherichia coli) | MIC (Bacillus mycoides) | MIC (Bacillus subtilis) | MIC (Staphylococcus aureus) | MIC (Paecilomyces variotii) | MIC (Aspergillus fumigatus) | EA induction relative to TPA control (Raji [1]) | Activity (Raji [2]) | Activity (Raji [3]) | Activity (Raji [5]) | viability at 48 h, 1000 molar ratio [6] | EC50 (Hepatocyte) | EC50 [12] | viability at 48 h, 500 molar ratio [13] | other results
1 | CC(C)=CCC1=C(O)C(=O)c2ccccc2C1=O [LAPACHOL] | – | – | 311 mol ratio/32 pmol TPA | – | – | – | – | – | – | – | – | – | 8.9% | 86.6% | 32.8% | 65.2% | 50% | – | – | 60% | IC50 (PC-3): 1970 nM; IC50 (A549): 4780 nM; IC50 (MCF7): 10200 nM
2 | CC(=O)c1cc2c(o1)C(=O)c1cccc(O)c1C2=O | > 100 µg/mL | > 100 µg/mL | 37.2 mol ratio/32 pmol TPA | 50 µg/mL (≈ 195 µM) | > 100 µg/mL | 1.56 µg/mL (≈ 6.09 µM) | > 100 µg/mL | 0.78 µg/mL (≈ 3.04 µM) | 1.56 µg/mL (≈ 6.09 µM) | 1.56 µg/mL (≈ 6.09 µM) | 100 µg/mL (≈ 390 µM) | 100 µg/mL (≈ 390 µM) | 0% | 56% | 7.1% | 23.7% | 60% | – | – | – | MIC (Saccharomyces cerevisiae [14]): 1.56 µg/mL (≈ 6.09 µM); IC50 (PC-3): 840 nM; IC50 (A549): 2000 nM; EC50 [15]: 7700 nM; EC50 [16]: 7700 nM; IC50 (MCF7): 780 nM
3 | CO[C@@]12[C@H](COC(N)=O)C3=C(C(=O)C(C)=C(N)C3=O)N1C[C@@H]1N[C@@H]12 [MITOMYCIN] | – | – | – | – | – | – | – | – | – | – | – | – | – | – | – | – | – | 1460 nM | 930 nM | – | EC50 [17]: 2100 nM; EC50 [15]: 960 nM; EC50 [16]: 560 nM

More lines, main results first:

Row | MIC (Salmonella enteritidis) | MIC (Candida albicans) | IC50 [4] | MIC (Penicillium expansum) | MIC (Pseudomonas aeruginosa) | MIC (Naganishia albida) | MIC (Escherichia coli) | MIC (Bacillus mycoides) | MIC (Bacillus subtilis) | MIC (Staphylococcus aureus) | MIC (Paecilomyces variotii) | MIC (Aspergillus fumigatus) | SMILES | EA induction relative to TPA control (Raji [1]) | Activity (Raji [2]) | Activity (Raji [3]) | Activity (Raji [5]) | viability at 48 h, 1000 molar ratio [6] | EC50 (Hepatocyte) | EC50 [12] | viability at 48 h, 500 molar ratio [13] | other results
4 | > 100 µg/mL | 25 µg/mL (≈ 96.8 µM) | 201 mol ratio/32 pmol TPA | 50 µg/mL (≈ 194 µM) | > 100 µg/mL | 1.56 µg/mL (≈ 6.04 µM) | > 100 µg/mL | 1.56 µg/mL (≈ 6.04 µM) | 1.56 µg/mL (≈ 6.04 µM) | 6.25 µg/mL (≈ 24.2 µM) | 50 µg/mL (≈ 194 µM) | 25 µg/mL (≈ 96.8 µM) | C[C@@H](O)c1cc2c(o1)C(=O)c1c(O)cccc1C2=O | 4.2% | 76.3% | 20.4% | 52.5% | 60% | – | – | – | MIC (Saccharomyces cerevisiae [7]): 3.13 µg/mL (≈ 12.1 µM)
5 | – | – | 34.9 mol ratio/32 pmol TPA | – | – | – | – | – | – | – | – | – | CC(O)c1cc2c(o1)C(=O)c1cccc(O)c1C2=O (racemic) | 0% | 52.9% | 6.2% | 20.7% | 60% | 89300 nM | 45400 nM | 70% | Activity [8]: 7%; Activity [9]: 47%; Activity [10]: 67%; Activity [11]: 3.9
